Screening data (PubChem BioAssay)
Cneo AK release: causes C. neoformans cell lysis; adenylate kinase release luminescence, 4 h; normalised: neutral wells 0, clomiphene wells 100; lysis activity, % at 15 µM; 360,000 tested, 0.2% active; AID 651654;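 active means mean lysis activity across replicates of at least 80%, whatever share of replicates individually reach that level; inactive means mean lysis activity below 80%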
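Test system: log-phase Cryptococcus neoformans yeast cells. Input: 5 × 10^6 yeast cells/mL. Medium: fresh YPD growth medium. Doses: single dose. Incubation: static 4 h at 37 °C with compound, 1 h detection. Measured by: luminescent adenylate kinase detection reagent. Read-out: signal increase indicating cell lysis. Benchmarks: Clomiphene.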
Ecoli rRNA inh: inhibits bacterial ribosomal RNA function over humanized ribosomes. E. coli WT GFP vs humanized-ribosome RFP mutants, fluorescence, 24 h; active compounds read low; DMSO median 0, no signal -100. 350,000 tested, 1.6% active. GFP signal change (wild-type ribosome), % (test concentration not listed);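 active means significant combined selectivity score with lowered wild-type GFP, culture density cut under 30%, mutant RFP and density less affected; inactive means any of these conditions unmet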
E-selectin induc: induces E-selectin expression in human endothelial cells. P16581. HUVEC E-selectin immunofluorescence imaging; normalized: neutral wells 0, TNF-alpha wells 100. activation, % at 7.58 µM. 260,000 tested, 0.37% active;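 active means mean E-selectin-positive cell signal at least 10% of the positive control, reached in at least 60% of replicates, without over 20% cell loss; inconclusive means no rule given, readout overlaps actives, possibly toxicity-flagged; inactive means the rest, including those meeting only one limit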
Target sequence (P16581 whole entry, looked up): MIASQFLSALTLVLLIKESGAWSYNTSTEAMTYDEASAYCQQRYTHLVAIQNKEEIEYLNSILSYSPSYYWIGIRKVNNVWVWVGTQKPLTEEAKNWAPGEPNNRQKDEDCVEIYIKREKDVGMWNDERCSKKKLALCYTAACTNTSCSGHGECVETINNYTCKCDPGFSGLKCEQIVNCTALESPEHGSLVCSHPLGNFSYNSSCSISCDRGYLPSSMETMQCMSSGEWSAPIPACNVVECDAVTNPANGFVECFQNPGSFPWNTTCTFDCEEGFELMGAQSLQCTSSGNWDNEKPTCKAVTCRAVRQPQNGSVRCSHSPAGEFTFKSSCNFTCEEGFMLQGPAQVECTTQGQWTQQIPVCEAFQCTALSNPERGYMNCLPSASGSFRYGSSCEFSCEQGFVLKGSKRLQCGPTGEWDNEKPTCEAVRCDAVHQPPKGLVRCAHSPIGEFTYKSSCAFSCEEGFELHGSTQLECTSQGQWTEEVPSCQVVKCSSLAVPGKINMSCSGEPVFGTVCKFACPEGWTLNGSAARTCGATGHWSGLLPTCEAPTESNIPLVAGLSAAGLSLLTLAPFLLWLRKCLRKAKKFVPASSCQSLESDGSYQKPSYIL
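Assay system: HUVEC primary endothelial cells. Input: 3,000 HUVEC seeded per well. Doses: one compound dose added by pin transfer. Read-out basis: % PE-positive cells. Benchmarks: TNF-alpha high, DMSO low. Detection: immunofluorescence imaging. Buffer or medium: EGM-2, gelatin.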
miR122 inh: blocks miR-122 activity in Huh7 sensor cells. Huh7 miR-122 Renilla luciferase sensor, 48 h; neutral wells = 0, positive control = 100. activation (reporter increase), % at 12.5 µM. 340,000 tested, 0.3% active. AID 602342;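 active means mean replicate activation score at least 90 and every replicate individually at or above 90; inconclusive means only one of the two criteria met; inactive means neither criterion met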;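 further: higher luciferase means less miR-122 activity so hits act as miR-122 inhibitors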
DENV2 CPE rescue: protects cells from dengue virus 2 cytopathic effect; DENV2-infected cells, cytopathic effect rescue, plate reader; CPE inhibition, % at 9.99 µM; 350,000 tested, 1.7% active; in the data active means CPE inhibition above about 20%, passing the limit was not always enough; inconclusive means no clear call, values can overlap the other calls; tested in BHK-21 cells;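 further: 0% = median of neutral control wells and 100% = median of positive control wells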
* = called active by the depositor; ? = inconclusive; / = no result shown; ! = repeats disagree; [ ] = remark or other dose. Shown are actives, neighbours in structure and some others; about 3.1% of the full set was active somewhere.

SMILES	Cneo AK release	Ecoli rRNA inh	E-selectin induc	miR122 inh	DENV2 CPE rescue
CC(C)NC(=O)Nc1ccc2c(c1)CC(=O)N(C)C[C@H](C)[C@@H](CN(C)S(C)(=O)=O)O2	/	1	/	/	/
Cc1ccc(S(=O)(=O)Nc2ccc3c(c2)C(=O)N([C@H](C)CO)C[C@H](C)[C@H](CN(C)Cc2ccccc2)O3)cc1	-2	1	0	15[16.7 µM]	9
C[C@@H]1CCCCO[C@H](CN(C)S(=O)(=O)c2cccs2)[C@@H](C)CN([C@H](C)CO)C(=O)c2cc(NS(=O)(=O)c3cccs3)ccc2O1	-1	2	0	-10[16.7 µM]	59*
CC(C)NC(=O)Nc1ccc2c(c1)CC(=O)N(C)C[C@H](C)[C@@H](CN(C)C(=O)NC(C)C)O2	/	-1	/	/	/
C[C@@H]1CCCCO[C@@H](CN(C)S(C)(=O)=O)[C@H](C)CN([C@@H](C)CO)C(=O)c2cc(NC(=O)Cc3ccccc3)ccc2O1	0	3	0	3[16.7 µM]	52*
COc1ccc(S(=O)(=O)Nc2ccc3c(c2)COC3=O)cc1OC	0	/	/	150*	/
CCCCNC(=O)c1onc(CS(=O)(=O)c2ccccn2)c1C(=O)NCCCC	-4	6	0	-2	40*
O=C(Nc1ccc(N2CCOCC2)cc1)c1ccncc1	8	/	/	7	/
Cc1ccc(S(=O)(=O)N[C@H]2CC[C@H](CCNC(=O)c3ccccc3F)O[C@H]2CO)cc1	22	-3	-1	-1[16.7 µM]	20
COc1ccccc1CNC(=O)C[C@@H]1CC[C@@H]2[C@H](COC[C@@H](O)CN2Cc2ccccc2)O1	109*	-4	0	3[16.7 µM]	3
O=S(=O)(c1cccs1)N1CCCCN2[C@@H](CO)[C@H](c3ccc(C4=CCCC4)cc3)[C@@H]2C1	2	-56	0	2[16.7 µM]	12
C[C@@H]1CN([C@H](C)CO)C(=O)c2cccc(NC(=O)Nc3ccc(F)cc3)c2O[C@@H]1CN(C)Cc1ccc(C(=O)Nc2ccccc2N)cc1	/	-3	38	/	3
CC(Oc1ccc(Cl)cc1Cl)C(=O)NCCCN1CCOCC1 (stereo not drawn)	0	13	-1	-5	62*
C[C@@H]1CN([C@@H](C)CO)C(=O)c2cc(NS(=O)(=O)c3cn(C)cn3)ccc2O[C@H]1CN(C)C(=O)NC1CCCCC1	-2	7	0	2[16.7 µM]	45*
CCOC(=O)c1cc(S(=O)(=O)NCc2ccc3c(c2)OCO3)cn1C	2	2	/	-3	?
O=C1CCN(CCc2ccccc2)CCN1[C@H](COc1ccccc1)c1ccccc1	5	-39	0	5	99*
C[C@@H]1CN([C@@H](C)CO)C(=O)c2cc(C3=CCCC3)cnc2O[C@@H]1CN(C)Cc1ccc(C(=O)O)cc1	-4	-1	0	-1[16.7 µM]	25*
CO[C@@H]1CC[C@H]2CCN(C)C(=O)C[C@H](c3ccccc3)CN(C)C(=O)c3cc(C#N)ccc3OC[C@@H]1O2	2	0	0	/	52*
COc1ccc(Cn2nnnc2CN2CCC(O)(c3ccccc3F)CC2)cc1	/	0	0	/	/
O=C(c1cc(COc2cccc(C(F)(F)F)c2)on1)N1CCc2ccccc2C1	0	-22	/	/	-2
O=S(=O)(Nc1ccc(-n2cnnn2)cc1)c1ccccc1F	-1	-5	-2	14	-4
Cc1nc2ccccc2n1Cc1ccc(Br)cc1	-5	-47*	/	-6	-3
CN(C1CCCCC1)S(=O)(=O)c1ccccc1	8	/	/	-3	/
COc1cccc(NC(=O)N(C)C[C@@H]2Oc3ncc(C#Cc4cccnc4)cc3C(=O)N([C@@H](C)CO)C[C@H]2C)c1	0	-2	/	-4[16.7 µM]	11
O=C1c2ccccc2/C(=C\c2ccc(Br)nc2)N1c1ccccc1	/	11	0	/	47*
SMILES	Cneo AK release	Ecoli rRNA inh	E-selectin induc	miR122 inh	DENV2 CPE rescue
O=C(C[C@@H]1CC[C@H]2[C@@H](COC[C@@H](O)CN2Cc2ccccc2)O1)N[C@H]1CCN(Cc2ccccc2)C1	8	-3	0	-7[16.7 µM]	-11
Cc1ccc([C@@H]2CC=C(C(=O)O)CN2S(=O)(=O)c2ccccc2C)cc1	-1	-25*	0	/	-1
CN(C)CCCNC(=O)[C@@H]1[C@@H](CO)[C@@H]2Cn3c(cccc3=O)[C@@H]2N1C(=O)Nc1ccccc1	2	2	0	3[16.7 µM]	1
Cc1noc(C)c1NC(=O)N(C)C[C@H]1Oc2ccc(NC(=O)NC3CCCCC3)cc2CC(=O)N([C@@H](C)CO)C[C@@H]1C	-2	4	1	-7[16.7 µM]	-3
CN(C)c1ccc(C2C3CCCc4ccccc4C3=NN2C)cc1 (stereo not drawn)	/	-27*	/	/	0
C[C@H](CO)N1C[C@H](C)[C@@H](CN(C)Cc2ccc(-c3ccccc3)cc2)Oc2ccc(NC(=O)Cc3cn(C)c4ccccc34)cc2CC1=O	/	1	5	-1[16.7 µM]	-6
Oc1ccc(/C=N/Nc2cc(N3CCOCC3)nc(N3CCOCC3)n2)cc1O	/	-25*	0	/	-3
CC(C)CC#Cc1ccc2c(c1)O[C@H](CN(C)C(=O)Cc1cccnc1)[C@@H](C)CN([C@H](C)CO)S2(=O)=O	29	-2	0	/	1
COCC(=O)N(C)C[C@H]1Oc2ncc(C3=CCCCC3)cc2C(=O)N([C@@H](C)CO)C[C@@H]1C	2	3	-1	-2[16.7 µM]	7
COC(=O)N(C)C[C@@H]1OCc2cn(nn2)CCCC(=O)N([C@H](C)CO)C[C@H]1C	-1	1	0	5[16.7 µM]	-2
CCC(=O)N1CC2(C1)CN(Cc1cccc(F)c1)[C@@H](CO)c1c2c2ccc(OC)cc2n1C	/	-2	0	/	0
CCCC(=O)N1CC2(C1)CN(C(=O)C1CC1)[C@H](CO)c1[nH]c3cc(OC)ccc3c12	/	1	0	/	-9
C[C@@H]1CN([C@@H](C)CO)S(=O)(=O)c2ccc(C3=CCCC3)cc2O[C@@H]1CN(C)C(=O)C1CCC1	0	-3	0	-11[16.7 µM]	-9
COc1ccccc1C#Cc1ccc2c(c1)[C@@H]1[C@@H](CCN1S(=O)(=O)c1ccc(F)cc1)[C@@H](CO)N2	/	0	1	/	29*
COC(=O)c1sc2nc(SCc3ccccc3C)n(N)c(=O)c2c1C	/	7	-1	/	8
COc1ccc(NC(=O)Nc2ccc3c(c2)C(=O)N([C@H](C)CO)C[C@H](C)[C@@H](CN(C)C(=O)NC2CCCCC2)O3)cc1	0	-1	0	5[16.7 µM]	39*!
C[C@@H]1CCCCO[C@H](CN(C)C(=O)C2CCCCC2)[C@@H](C)CN([C@@H](C)CO)C(=O)c2cc(NC(=O)Nc3ccc(F)cc3)ccc2O1	-3	1	0	-11[16.7 µM]	47*
CC1CCN(C(=O)c2ccccc2NC(=O)c2cccc(S(=O)(=O)N(C)C)c2)CC1	0	2	0	2	12
C[C@H]1CN([C@@H](C)CO)C(=O)c2cc(NC(=O)Cc3cn(C)c4ccccc34)ccc2O[C@H]1CN(C)C(=O)Nc1ccc2c(c1)OCO2	9	-2	/	-7[16.7 µM]	28*
NNC(=O)c1ccc(COc2ccc3ccccc3c2)o1	/	-25*	0	/	-8
COc1cc(-c2nc3cnccn3c2Nc2ccc(C)cc2)ccc1O	-2	-41*	/	-9	-1
